Screening results (PubChem)
An excerpt weighted towards active compounds, which were near 1.3% of everything screened.
MDM2 E3 inh: Mdm2 E3 ligase (human) inhibition; actives 0.11% (n = 210,000); cell-based MDM2 ubiquitination luciferase reporter, 2 h; 0 = plate control, 100 = twice control, blank-subtracted; Q00987; signal enhancement, % at 5 µM; AID 1230;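 active = signal enhancement of 30% or more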;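 note: luminescence tracks abundance of the self-degrading MDM2-luciferase fusion protein; higher signal means inhibition of MDM2 E3 ligase activity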
Target sequence (Q00987 whole entry, looked up, the tested form may be a part): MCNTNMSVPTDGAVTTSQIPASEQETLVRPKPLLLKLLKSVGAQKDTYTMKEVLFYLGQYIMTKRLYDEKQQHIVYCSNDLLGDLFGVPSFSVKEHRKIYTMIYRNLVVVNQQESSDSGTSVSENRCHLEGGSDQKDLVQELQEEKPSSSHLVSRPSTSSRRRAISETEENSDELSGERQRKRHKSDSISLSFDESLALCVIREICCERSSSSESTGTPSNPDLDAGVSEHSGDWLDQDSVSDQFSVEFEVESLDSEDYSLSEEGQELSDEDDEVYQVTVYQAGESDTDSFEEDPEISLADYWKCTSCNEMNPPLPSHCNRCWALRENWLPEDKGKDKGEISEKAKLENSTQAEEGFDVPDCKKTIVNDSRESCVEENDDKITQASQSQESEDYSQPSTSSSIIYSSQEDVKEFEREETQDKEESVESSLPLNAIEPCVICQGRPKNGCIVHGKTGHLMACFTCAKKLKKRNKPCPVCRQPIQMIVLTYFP
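Material: stable MDM2–luciferase fusion reporter cells / Quantity: 2000 cells/well / Dosing: single 5 µM compound dose, 0.2% final DMSO / Buffer or medium: DMEM / Schedule: 4 h cell settling then 2 h compound exposure, 37 °C / Detection: luminescence with SteadyLite reagent, 15 min at room temperature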
PERK inhibitor: blocks human PERK kinase | CHO PERK-DD fusion, SEAP luminescence translation reporter | inhibition, % at 5.6 µM | Q9NZJ5 | actives 0.17% (n = 220,000) | AID 1416;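 active = inhibition above the mean inhibition of all tested compounds plus 3 SD, set separately per screening campaign, cut at about 2.9% in these data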;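 note: PERK kinase domain activated by AP20187 dimerizer at 100 nM; 0% = DMSO with dimerizer and 100% = rapamycin at 8.4 µM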
TAG inh: triacylglycerol accumulation inhibition | H9c2 cells, Nile Red lipid (TAG) fluorescence; cells loaded with 200 µM oleic acid | inhibition, % at 12.5 µM | actives 0.66% (n = 230,000) | AID 651582;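 active = pattern-corrected inhibition of lipid staining of at least 50% with the nuclear-stain viability signal not falling by more than 50%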;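 note: 0% = DMSO wells and 100% = triacsin C control wells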
Rad51 HR inh: Rad51 (human) homologous recombination inhibition. Q06609. inhibition, % at 10 µM. AID 1385. actives 0.085% (n = 200,000). hRad51 DNA strand exchange, fluorescence dequenching;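 active = inhibition above 40% at the single screening dose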;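 note: 0% = DMSO control wells and 100% = blanks with heterologous ssDNA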
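material = hRad51 filaments on single-stranded DNA | timing = filaments 15 min 37 °C, then compound 30 min | signal = FRET fluorescence dequenching, excitation 485 nm, emission 520 nm | benchmarks = control wells and blank wells on each plate | evaluation = percent inhibition relative to plate controls and blanks | compound = 10 µM final, single point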
PKD1 kinase inh: inhibitors of human PKD1 kinase; AID 797; actives 0.056% (n = 200,000); Q15139; PKD1 kinase fluorescence polarization assay; inhibition, % (test concentration not listed); in the data active = inhibition above about 50%
Hck Nef HTS: inhibitors of human Hck kinase activated by Nef. Recombinant Hck-YEEI plus Nef, Z-Lyte FRET kinase assay. AID 463187. inhibition, % at 20 µM. actives 0.68% (n = 220,000);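 active = Hck-Nef kinase inhibition above about 50%, limit read from the data; inactive = inhibition below that limit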;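 note: 0% = DMSO with Hck plus Nef and 100% = Hck alone without Nef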
FP interf 140K: interferes with fluorescence polarization in PKD inhibitor counter-screen; shares compounds with PKD1 kinase inh; PKD1 FP assay interference counter-screen; inhibition, % at 10 µM; 85 tested, under 10 active; AID 1315; call rule not given here
Hck Nef conf: confirmation of Hck-Nef kinase inhibitors | calls only at 10 µM | actives 28% (n = 1,300) | shares compounds with Hck Nef HTS | Recombinant Hck-YEEI:Nef, Z-Lyte FRET kinase assay;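 active = average inhibition of at least 50%, with Z-scores no higher than 3 in both the phospho-tyrosine peptide and fluorescence counterscreens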
Starred values were filed as active, the others as inactive; i = inactive; · = no result shown; + = active, no number.

SMILES	MDM2 E3 inh	PERK inhibitor	TAG inh	Rad51 HR inh	PKD1 kinase inh	Hck Nef HTS	Hck Nef conf	others
O=c1oc2ccccc2c(O)c1C(c1ccc([N+](=O)[O-])cc1)c1c(O)c2ccccc2oc1=O	-7.7	1.5	·	13.1	-4.1	72.9*	+
COc1ccc(OC)c(N2C(=O)NC(=O)/C(=C/c3ccc([N+](=O)[O-])s3)C2=O)c1	-9.3	0.9	6.3	9.9	0.9	88.8*	i
CCCn1c(C)cc(C=O)c1C	-6.2	1.0	1.2	·	-14.2	16.5	·
Cc1cc(/C=C2\C(=O)NC(=O)N(Cc3ccco3)C2=O)c(C)n1-c1ccc(O)cc1	-7.4	-0.2	6.0	-16.6	2.9	23.9	·
C=CCn1c(O)c(C(CC)=NCC2CCCO2)c(=O)[nH]c1=O (stereo not given)	-3.8	1.4	1.0	·	·	19.3	·
COCCNC(=O)c1c(N)n(CCC(C)C)c2nc3ccccc3nc12	-16.2	-1.1	·	7.5	-8.1	64.1*	i
CN1C(=O)/C(=C/C=C/c2ccco2)C(=O)NC1=S	-16.2	-0.7	-6.3	-110.0	·	53.7*	i
Cc1ccccc1NP(=O)(Oc1ccccc1F)Oc1ccccc1F	1.1	-0.7	·	-6.4	18.1	2.9	·
Cc1cc(/C=C2\C(=O)NC(=O)N(Cc3ccco3)C2=O)c(C)n1-c1ccc(C(=O)O)cc1	1.8	1.0	5.8	·	·	50.2*	i
CN1CCN(c2cccc3c2C(=O)c2ccccc2C3=O)CC1	-25.1	-1.0	·	-6.2	100.6*	3.6	·	FP interf 140K=-9.4
CNC(=O)Oc1ccccc1C1CCCCC1	·	·	-14.2	·	·	·	·
Cc1ccc(N2C(=O)NC(=O)/C(=C\C=C\c3ccco3)C2=O)cc1C	53.0*	1.3	·	-51.2	-4.3	68.3*	i
COP(=O)(OC)Oc1ccc(C(O)C(Cl)(Cl)Cl)cc1 (stereo not given)	-9.1	2.6	-9.6	·	·	8.2	·
CCCNC(=O)c1c(N)n(Cc2ccco2)c2nc3ccccc3nc12	-6.9	-0.4	·	-25.0	-2.8	29.0	·
C=CCN1C(=O)NC(=O)/C(=C/C=C/c2ccccc2)C1=O	16.7	2.1	2.5	-24.2	4.2	50.9*	i
C=CCNC(=O)c1c(N)n(CCN2CCOCC2)c2nc3ccccc3nc12	-24.0	-1.2	·	-1.3	0.5	50.1*	·
NC(=O)c1cn(C2OC(CO)C(O)C2O)c2ncnc(N)c12 (stereo not given)	-26.8	5.3*	47.9	-1.8	94.5*	54.3*	·	FP interf 140K=-12.9
O=C1NC(=O)N(Cc2ccccc2)C(=O)/C1=C\C=C\c1ccco1	29.1	0.2	·	-50.6	3.4	59.4*	i
CCN1C(=O)/C(=C/c2ccc3c(c2)CCN3CCCCl)C(=O)NC1=S	-13.1	-0.1	·	-30.5	-6.5	55.1*	+
O=C1NC(=S)N(c2ccc(F)cc2)C(=O)/C1=C\c1ccoc1	-2.6	1.5	1.6	-31.5	-3.1	79.2*	+
COc1ccc(Cn2c(N)c(C(=O)NCc3ccco3)c3nc4ccccc4nc32)cc1OC	-13.8	-0.7	4.1	·	8.4	61.6*	i
Cc1cc(C=C2C(=O)NC(=S)NC2=O)c(C)n1C1CCCC1	-3.8	1.9	-7.5	-23.2	-3.0	71.0*	i
O=C1NC(=O)N(c2ccc(Cl)cc2)C(=O)/C1=C\c1ccc(Sc2nc3ccccc3[nH]2)o1	-4.7	0.2	0.7	-26.5	-9.4	57.2*	i
Cc1ccc(-n2c(C)cc(/C=C3/C(=O)NC(=O)N(C)C3=O)c2C)cc1	0.8	0.6	-7.2	-6.3	-1.4	1.9	·
O=C1NC(=S)N(C2CC2)C(=O)/C1=C/c1ccc2c(c1)CCN2CCCCl	-16.2	0.7	·	-28.0	-10.4	23.8	·
SMILES	MDM2 E3 inh	PERK inhibitor	TAG inh	Rad51 HR inh	PKD1 kinase inh	Hck Nef HTS	Hck Nef conf	others
CN1C(=O)C(=Cc2ccc(Sc3ccccc3)o2)C(=O)N(C)C1=S	·	·	3.6	·	·	·	·
NNC(N)=O	·	·	2.4	·	·	·	·
Cc1ccc2c(c1)=NC(=O)/C(=C/c1c(O)[nH]c(=O)[nH]c1=O)C=2	·	1.1	9.1	4.4	·	64.6*	+
Cc1ccc(N2C(=O)NC(=O)/C(=C\C=C\c3ccco3)C2=O)cc1	·	0.3	1.9	·	·	29.2	·
COc1ccccc1N1C(=O)NC(=O)/C(=C/c2ccc3c(c2)Cc2ccccc2-3)C1=O	0.4	0.7	·	·	-5.4	22.9	·
CCCC12CN3CC(CCC)(CN(C1)C3c1ccccn1)C2=O (stereo not given)	5.4	-1.3	1.0	-4.5	0.8	0.6	·
CCCCC(=O)N/N=C/c1c(O)n(CCc2ccc(OC)c(OC)c2)c(=O)[nH]c1=O	-7.8	0.3	4.5	6.2	1.2	77.8*	i
O=C1CCC2(O)C3Cc4ccc(O)c5c4C2(CCN3Cc2ccoc2)C1O5 (stereo not given)	·	·	-4.6	·	·	·	·
N#CC(C#N)=NNc1ccc(S(N)(=O)=O)cc1	·	0.3	4.6	9.9	·	52.5*	+
Cc1nonc1OCCNCCNc1ccc([N+](=O)[O-])c2cccnc12	-6.6	-0.1	·	2.9	-2.4	1.2	·
NC(Cc1ccc(F)cc1)c1csc(Nc2ncccn2)n1 (stereo not given)	·	·	-0.4	·	·	·	·
O=C1NC(=O)N(Cc2ccco2)C(=O)/C1=C/C=C/c1ccco1	·	1.6	10.7	-27.3	·	44.4	·
Cc1cccc(N2C(=O)/C(=C/c3ccc(CN(CCC#N)S(C)(=O)=O)o3)C(=O)NC2=S)c1	-11.2	0.2	-12.0	-54.0	0.0	52.6*	i
CN1C(=O)NC(=O)/C(=C\C=C\c2ccccc2[N+](=O)[O-])C1=O	2.7	2.1	·	-3.2	0.8	93.3*	i
O=C1NC(=O)N(c2ccccc2)C(=O)/C1=C/C=C/c1ccco1	9.8	0.0	-2.0	-24.9	·	28.8	·
CC1CCN(S(=O)(=O)c2ccc(NN=C(C#N)C#N)cc2)CC1	-6.7	-1.1	·	1.4	-0.5	0.5	·
CCCCC(=O)N/N=C/c1c(O)n(CCc2ccccc2)c(=O)[nH]c1=O	-9.0	0.5	-1.7	17.7	·	32.2	·
O=C1NC(=O)C(=Cc2coc3ccc(O)cc3c2=O)C(=O)N1	9.6	0.7	0.3	-2.6	·	78.2*	+
CN(C)c1ccc(/C=C/C=C2/C(=O)NC(=O)N(c3ccccc3)C2=O)cc1	6.0	0.8	64.3	-19.3	-8.5	56.7*	i
Nc1c(C(=O)NCC2CCCO2)c2nc3ccccc3nc2n1Cc1ccco1 (stereo not given)	-7.6	1.2	20.8	-38.9	·	59.6*	·
CN1C(=O)C(=Cc2ccc(Sc3ccccc3)o2)C(=O)N(C)C1=O	-12.0	0.2	20.7	4.3	5.7	69.9*	i
O=C1/C(=C\c2ccc(Cl)c(Cl)c2)N2CCC1CC2	-1.2	0.3	10.9	13.2	·	3.9	·
